{
  "source": "ChEMBL document CHEMBL4699498",
  "about": "(J Med Chem, 2020)",
  "key": {"SW-620": {"test_system": "SW-620", "assay": "Potentiation of TMZ induced antitumor activity against SW-620 cells xenografted in Balb/c mouse assessed as tumor growth suppression administered intraperitoneally once daily for 5 days", "format": "functional", "settings": "dose mg/kg 5-10, time 5.0 day", "outline": "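Male BALB/c nude mice carried SW620 xenografts (6×10^6 cells s.c.), randomized at ~150 mm³ (6 per group). TMZ 50 mg/kg was given orally once daily on days 0-4, 45 min after the partner drug. Partners were 5 or 10 mg/kg intraperitoneally or 10 mg/kg by oral gavage, daily for 5 days. Vehicle was 5% DMSO/20% PEG400/10% Cremophor EL/65% saline. Tumor volume and body weight were recorded 2-3 times weekly.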"}, "Mus musculus": {"test_system": "Mus musculus", "assay": "Induction of PARP1 degradation in SW-620 cells xenografted Balb/c mouse at 25 mg/kg, ip at 1 to 24 hrs by Western blotting analysis", "format": "functional, organism-based", "settings": "time hrs 1-24", "outline": "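Male BALB/c nude mice carried subcutaneous SW620 xenografts (6×10^6 cells); at 200-300 mm³ they were randomized. A single 25 mg/kg intraperitoneal dose was given. Tumors were harvested at 1, 3, 6 and 24 h, and vehicle controls at 3 h. Tumors were frozen, ground in liquid nitrogen, and PARP1 was analysed by western blot against β-tubulin.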"}, "HEK293": {"test_system": "HEK293", "assay": "Cytotoxicity against human HEK293 cells assessed as cell viability incubated for 120 hrs by CCK-8 assay", "format": "cell-based", "settings": "hek293, 120 h"}, "[1]": {"molecular_target": "Protein cereblon/Poly [ADP-ribose] polymerase 1 (Homo sapiens, UniProt P09874+Q96SW2)", "sequence (P09874 2-1014 limits assumed)": "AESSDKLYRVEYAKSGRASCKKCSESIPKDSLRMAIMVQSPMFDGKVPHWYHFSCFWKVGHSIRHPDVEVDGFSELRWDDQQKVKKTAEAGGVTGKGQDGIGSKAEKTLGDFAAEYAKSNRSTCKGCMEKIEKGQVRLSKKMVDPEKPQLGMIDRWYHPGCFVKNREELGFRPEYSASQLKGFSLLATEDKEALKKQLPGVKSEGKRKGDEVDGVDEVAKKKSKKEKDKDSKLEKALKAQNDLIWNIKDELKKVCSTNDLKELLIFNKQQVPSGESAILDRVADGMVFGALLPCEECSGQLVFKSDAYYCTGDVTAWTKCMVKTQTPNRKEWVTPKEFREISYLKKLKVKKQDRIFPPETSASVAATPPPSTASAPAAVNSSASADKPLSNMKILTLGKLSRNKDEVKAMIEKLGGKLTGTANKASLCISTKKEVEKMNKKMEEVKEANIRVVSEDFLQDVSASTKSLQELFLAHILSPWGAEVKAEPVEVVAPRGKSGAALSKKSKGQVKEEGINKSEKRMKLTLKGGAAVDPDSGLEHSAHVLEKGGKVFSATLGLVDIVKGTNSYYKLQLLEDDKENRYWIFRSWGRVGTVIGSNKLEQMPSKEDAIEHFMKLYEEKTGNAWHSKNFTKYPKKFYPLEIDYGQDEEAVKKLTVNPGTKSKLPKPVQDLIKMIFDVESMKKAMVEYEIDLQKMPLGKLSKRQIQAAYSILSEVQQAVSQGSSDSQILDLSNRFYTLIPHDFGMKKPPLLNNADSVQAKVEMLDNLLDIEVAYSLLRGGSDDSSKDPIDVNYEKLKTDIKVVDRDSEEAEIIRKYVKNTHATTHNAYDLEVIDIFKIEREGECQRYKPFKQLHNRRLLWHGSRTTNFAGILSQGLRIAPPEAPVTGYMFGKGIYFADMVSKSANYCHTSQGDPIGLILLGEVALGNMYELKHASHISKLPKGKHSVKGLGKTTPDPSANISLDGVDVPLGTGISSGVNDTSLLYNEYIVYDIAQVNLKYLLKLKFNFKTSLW", "sequence (Q96SW2 whole entry partner)": "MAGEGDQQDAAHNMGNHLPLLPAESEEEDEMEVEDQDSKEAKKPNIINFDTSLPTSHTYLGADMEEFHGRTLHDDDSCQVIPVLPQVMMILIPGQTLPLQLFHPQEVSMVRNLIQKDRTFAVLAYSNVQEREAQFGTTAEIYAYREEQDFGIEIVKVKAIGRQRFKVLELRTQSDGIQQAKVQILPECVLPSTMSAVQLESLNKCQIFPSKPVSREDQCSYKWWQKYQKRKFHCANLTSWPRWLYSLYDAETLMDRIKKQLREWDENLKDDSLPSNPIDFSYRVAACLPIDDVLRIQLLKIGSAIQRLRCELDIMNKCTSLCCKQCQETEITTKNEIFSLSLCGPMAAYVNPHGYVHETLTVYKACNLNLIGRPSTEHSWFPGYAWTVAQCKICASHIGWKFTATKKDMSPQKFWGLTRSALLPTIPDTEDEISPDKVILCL", "assay": "Protac activity at CRBN/PARP1 in human MDA-MB-436 cells assessed as induction of PARP1 degradation at 100 nM measured after 5 days by Western blot analysis", "format": "cell-based", "settings": "time 5.0 day", "outline": "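MDA-MB-436 cells kept at 100 nM for up to 5 days; PARP1 followed by western blot against β-tubulin.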"}},
  "note": "Activity calls are given as the source filed them. The rule behind the calls is not given here.",
  "data": [
    {"smiles": "O=C(CCCCCCCCCCC(=O)N1CCN(C(=O)c2cc(Cc3n[nH]c(=O)c4ccccc34)ccc2F)CC1)NCCNc1cccc2c1C(=O)N(C1CCC(=O)NC1=O)C2=O", "note": "(centres undefined)", "values": [
      {"measurement": "Activity", "setting": "SW-620", "result": "Dose-dependent effect"},
      {"measurement": "Activity", "setting": "Mus musculus", "result": "Active"},
      {"measurement": "Activity", "setting": "HEK293", "result": "Non-Toxic"},
      {"measurement": "Activity", "setting": "[1]", "result": "Active"}
    ]}
  ]
}
